The values below come from ChEMBL document CHEMBL4823291, “Discovery of 5,6,7,8-tetrahydropyrido[3,4-d]pyrimidine derivatives as novel selective Axl inhibitors” (Bioorg Med Chem Lett, 2021).

Molecules are shown by their SMILES.

For one data set, the target named is CYP2C9 (Homo sapiens, UniProt P11712). The data set is described as follows: Time dependent inhibition of CYP2C9 in human liver microsomes assessed as enzyme remaining activity using cocktail of probe CYP as substrate at 50 uM. Type of data set: ADME. To be noted: probe cocktail of CYP probe substrates, read-out: Activity. A digest of the protocol: (§1)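 Time-dependent CYP inhibition in human liver microsomes, with test compound at 50 µM and a cocktail of probe CYP substrates.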

Data set [1] is described as follows: Metabolic stability in mouse liver microsomes assessed as residual ratio at 0.1 uM for 30 mins. The following applies: read-out: Stabilty. Type of data set: ADME, Microsome. A digest of the protocol: (§2)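 Compound incubated at 0.1 µM for 30 min with human or mouse liver microsomes. Residual ratio of parent determined afterwards.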
The species entered for another data set is Homo sapiens. Nature of the data set: Ratio of IC50 for Mer (unknown origin) to IC50 for Axl (unknown origin).
Data set [2] is described as follows: Tmax in CAnN.Cg-Foxnlnu/CrlCrlj mouse plasma at 25 mg/kg, po single dose measured up to 24 hrs by liquid chromatography tandem mass spectrometry. Type of data set: ADME, organism-based.
Data set [3] is described as follows: Cmax in CAnN.Cg-Foxnlnu/CrlCrlj mouse plasma at 100 mg/kg, po single dose measured up to 24 hrs by liquid chromatography tandem mass spectrometry. Type of data set: ADME, organism-based. On the set-up: route oral, dose 100 mg/kg, time <=24.
Data set [4] has as its target T1, Tyrosine-protein kinase receptor UFO (Homo sapiens, UniProt P30530).
T1 sequence (P30530 whole entry): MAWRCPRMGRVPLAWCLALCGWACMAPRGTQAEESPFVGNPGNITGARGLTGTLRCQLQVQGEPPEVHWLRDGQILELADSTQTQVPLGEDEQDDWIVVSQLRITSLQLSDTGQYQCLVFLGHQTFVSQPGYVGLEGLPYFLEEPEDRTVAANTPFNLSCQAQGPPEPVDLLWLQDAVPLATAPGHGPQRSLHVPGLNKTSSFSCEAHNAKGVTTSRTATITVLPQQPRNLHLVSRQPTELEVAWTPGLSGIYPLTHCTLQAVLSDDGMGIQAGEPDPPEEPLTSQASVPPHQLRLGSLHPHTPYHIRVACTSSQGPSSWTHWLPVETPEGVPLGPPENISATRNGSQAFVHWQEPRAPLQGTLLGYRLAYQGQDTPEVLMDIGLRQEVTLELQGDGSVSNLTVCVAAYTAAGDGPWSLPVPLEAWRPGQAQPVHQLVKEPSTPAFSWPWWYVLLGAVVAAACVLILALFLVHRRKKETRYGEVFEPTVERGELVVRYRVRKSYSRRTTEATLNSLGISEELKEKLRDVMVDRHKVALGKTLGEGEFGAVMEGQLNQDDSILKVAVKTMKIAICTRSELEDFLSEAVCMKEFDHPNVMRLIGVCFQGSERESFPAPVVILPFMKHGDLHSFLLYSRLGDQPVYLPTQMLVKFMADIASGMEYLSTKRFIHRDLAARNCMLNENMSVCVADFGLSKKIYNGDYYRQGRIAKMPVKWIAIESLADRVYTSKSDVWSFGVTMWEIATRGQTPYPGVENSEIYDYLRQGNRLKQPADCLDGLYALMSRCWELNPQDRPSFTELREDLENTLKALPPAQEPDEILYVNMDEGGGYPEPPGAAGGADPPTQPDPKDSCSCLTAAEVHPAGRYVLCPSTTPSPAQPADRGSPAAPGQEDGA
Nature of the data set: Inhibition of Axl (unknown origin) by cell free assay.

In a further data set the target is CYP2D6 (Homo sapiens, UniProt P10635). Nature of the data set: Time dependent inhibition of CYP2D6 in human liver microsomes assessed as enzyme remaining activity using cocktail of probe CYP as substrate at 50 uM. Type of data set: ADME. The following applies: probe cocktail of CYP probe substrates, read-out: Activity. A digest of the protocol: as §1
A short description of data set [5]: Permeability of compound by PAMPA assay. Type of data set: ADME. To be noted: read-out: permeability.
Data set [6] is described as follows: Metabolic stability in human liver microsomes assessed as residual ratio at 0.1 uM for 30 mins. Type of data set: ADME, Microsome. The following applies: read-out: Stabilty. A digest of the protocol: as §2
For the next data set, the target named is CYP2C19 (Homo sapiens, UniProt P33261). The data set is described as follows: Time dependent inhibition of CYP2C19 in human liver microsomes assessed as enzyme remaining activity using cocktail of probe CYP as substrate at 50 uM. To be noted: probe cocktail of CYP probe substrates, read-out: Activity. Type of data set: ADME. The procedure, abridged: as §1

Data set [7] can be described thus: Tmax in CAnN.Cg-Foxnlnu/CrlCrlj mouse plasma at 100 mg/kg, po single dose measured up to 24 hrs by liquid chromatography tandem mass spectrometry. Type of data set: ADME, organism-based.
Data set [8] is described as follows: Cmax in CAnN.Cg-Foxnlnu/CrlCrlj mouse plasma at 25 mg/kg, po single dose measured up to 24 hrs by liquid chromatography tandem mass spectrometry. Type of data set: ADME, organism-based. More on the design: route oral, dose 25 mg/kg, time <=24.
The target of data set [9] is T2, Tyrosine-protein kinase receptor UFO (Mus musculus, UniProt Q00993).
T2 sequence (Q00993 whole entry): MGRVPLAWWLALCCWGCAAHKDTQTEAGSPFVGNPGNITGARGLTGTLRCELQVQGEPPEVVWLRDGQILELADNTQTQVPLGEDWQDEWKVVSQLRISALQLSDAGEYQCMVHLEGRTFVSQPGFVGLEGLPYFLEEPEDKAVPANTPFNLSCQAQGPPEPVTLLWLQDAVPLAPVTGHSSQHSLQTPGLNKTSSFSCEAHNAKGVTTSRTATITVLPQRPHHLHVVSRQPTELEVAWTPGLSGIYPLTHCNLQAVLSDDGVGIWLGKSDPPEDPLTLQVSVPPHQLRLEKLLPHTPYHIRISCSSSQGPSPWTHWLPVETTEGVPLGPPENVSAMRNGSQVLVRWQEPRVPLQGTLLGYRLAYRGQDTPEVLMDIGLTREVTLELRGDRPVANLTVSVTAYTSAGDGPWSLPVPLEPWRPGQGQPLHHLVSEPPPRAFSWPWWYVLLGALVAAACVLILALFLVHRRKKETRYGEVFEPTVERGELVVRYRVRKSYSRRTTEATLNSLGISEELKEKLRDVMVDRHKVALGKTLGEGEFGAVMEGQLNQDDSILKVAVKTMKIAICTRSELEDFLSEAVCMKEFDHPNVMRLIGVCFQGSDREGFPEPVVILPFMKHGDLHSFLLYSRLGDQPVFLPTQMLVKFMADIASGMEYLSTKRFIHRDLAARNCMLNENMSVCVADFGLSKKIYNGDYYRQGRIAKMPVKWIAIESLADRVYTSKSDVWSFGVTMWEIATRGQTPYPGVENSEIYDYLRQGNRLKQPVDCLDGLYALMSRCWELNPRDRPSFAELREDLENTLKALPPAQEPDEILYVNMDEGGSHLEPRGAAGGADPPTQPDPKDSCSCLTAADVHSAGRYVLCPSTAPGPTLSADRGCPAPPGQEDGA
Nature of the data set: Inhibition of Axl in mouse BaF3 cells. Type of data set: cell-based.

Sequence of CYP2C9 (P11712 whole entry): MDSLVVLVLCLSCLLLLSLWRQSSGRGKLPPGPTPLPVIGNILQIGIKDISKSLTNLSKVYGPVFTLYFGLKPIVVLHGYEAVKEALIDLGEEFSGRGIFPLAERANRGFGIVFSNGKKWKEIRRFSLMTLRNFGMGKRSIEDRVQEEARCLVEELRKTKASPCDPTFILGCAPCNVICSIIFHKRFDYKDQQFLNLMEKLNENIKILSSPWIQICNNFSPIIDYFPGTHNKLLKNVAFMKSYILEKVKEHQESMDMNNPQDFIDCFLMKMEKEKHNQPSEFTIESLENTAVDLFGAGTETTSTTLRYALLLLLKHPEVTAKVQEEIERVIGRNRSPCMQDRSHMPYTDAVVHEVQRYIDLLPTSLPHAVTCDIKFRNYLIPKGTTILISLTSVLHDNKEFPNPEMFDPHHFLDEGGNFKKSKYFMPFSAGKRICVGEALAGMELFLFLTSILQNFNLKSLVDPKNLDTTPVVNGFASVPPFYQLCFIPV
Sequence of CYP2C19 (P33261 whole entry): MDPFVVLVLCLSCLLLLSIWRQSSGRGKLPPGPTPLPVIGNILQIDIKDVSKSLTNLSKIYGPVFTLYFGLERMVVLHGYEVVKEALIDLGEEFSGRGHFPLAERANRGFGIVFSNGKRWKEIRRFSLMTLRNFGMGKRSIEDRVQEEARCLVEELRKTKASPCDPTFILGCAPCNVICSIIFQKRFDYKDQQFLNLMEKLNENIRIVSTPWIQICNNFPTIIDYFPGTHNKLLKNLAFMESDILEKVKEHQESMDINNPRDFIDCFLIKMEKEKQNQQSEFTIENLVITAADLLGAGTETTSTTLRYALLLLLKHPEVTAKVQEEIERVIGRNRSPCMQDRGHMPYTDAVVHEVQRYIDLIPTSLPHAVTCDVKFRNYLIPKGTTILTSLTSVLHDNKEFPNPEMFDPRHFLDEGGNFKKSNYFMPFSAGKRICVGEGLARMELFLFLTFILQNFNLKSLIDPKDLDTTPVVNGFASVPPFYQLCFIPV
Sequence of CYP2D6 (P10635 whole entry): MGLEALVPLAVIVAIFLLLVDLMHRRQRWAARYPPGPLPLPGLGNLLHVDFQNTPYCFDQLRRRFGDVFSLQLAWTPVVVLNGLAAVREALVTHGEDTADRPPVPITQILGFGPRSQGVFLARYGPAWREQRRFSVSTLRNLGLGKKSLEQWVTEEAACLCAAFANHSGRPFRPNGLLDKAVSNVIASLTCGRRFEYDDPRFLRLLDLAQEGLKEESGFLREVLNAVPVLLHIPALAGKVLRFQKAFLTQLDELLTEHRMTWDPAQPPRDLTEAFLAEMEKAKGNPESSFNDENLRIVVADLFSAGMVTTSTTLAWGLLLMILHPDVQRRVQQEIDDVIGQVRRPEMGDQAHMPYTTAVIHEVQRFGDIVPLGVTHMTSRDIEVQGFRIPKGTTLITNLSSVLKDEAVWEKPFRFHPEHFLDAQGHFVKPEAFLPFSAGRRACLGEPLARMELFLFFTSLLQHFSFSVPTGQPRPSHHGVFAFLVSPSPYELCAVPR

For the molecule `Cc1ccc(-n2c(=O)c(C(=O)Nc3ccc(Oc4ncnc5c4CCN(CC4CCN(C)CC4)C5)c(F)c3)cn(C3CCCC3)c2=O)nc1`, the activity at 50 µM at CYP2C9 worked out at 87%; at CYP2D6 it was 83%; at CYP2C19 it was 89%. For the same molecule, the remaining at 0.5 h, 0.1 µM amounted to 66.3% in data set [1] and 99% in data set [6]. Moreover, the Ratio IC50 in the data set listed under Homo sapiens was determined as 37. Moreover, the Tmax is 2 h in data set [2] and 1 h in data set [7]. The Cmax in [3] amounted to 10900 ng/mL; in [8], 2340 ng/mL. Besides, the IC50 in [4] was found to be 5.2 nM; in [9] it was 28 nM. In data set [5], the Papp was 0.91 ×10⁻⁶ cm/s.
